Laboratory results taken from ChEMBL document CHEMBL1955763, “Antimicrobial activity of sulfonamides containing 5-chloro-2-hydroxybenzaldehyde and 5-chloro-2-hydroxybenzoic acid scaffold” (Eur J Med Chem, 2012).
In brackets after ≈: the same amount, converted by molar mass.

How the values were obtained:
[1] = test system: Mycobacterium tuberculosis; assay: Antimycobacterial activity against Mycobacterium tuberculosis H37Rv 331/88 after 14 days; type: functional; settings: H37Rv 331/88, 336 h
[2] = test system: Mycobacterium tuberculosis; assay: Antimycobacterial activity against Mycobacterium tuberculosis H37Rv 331/88 after 21 days; type: functional; settings: H37Rv 331/88, 504 h
How it was run: (§1)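 Micromethod in Sula semisynthetic medium, with compounds added as DMSO solutions over a two-fold series from 1000 down to 1. Inoculum for M. avium 330/88 was a 10⁻⁵ dilution. Plates were incubated at 37 °C and MIC was read after 14 and 21 days.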

Mycobacterium avium [3] = assay: Antimycobacterial activity against isoniazid-, rifampicin-, ofloxacin-, ethambutol-resistant Mycobacterium avium 330/88 after 14 days; type: functional; settings: 330/88, 336 h; how it was run: as §1
Mycobacterium avium [4] = assay: Antimycobacterial activity against isoniazid-, rifampicin-, ofloxacin-, ethambutol-resistant Mycobacterium avium 330/88 after 21 days; type: functional; settings: 330/88, 504 h; how it was run: as §1
Mycobacterium kansasii [5] = assay: Antimycobacterial activity against Mycobacterium kansasii 235/80 after 7 days; type: functional; settings: 235/80, 168 h
How it was run: (§2)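 Micromethod MIC in Sula semisynthetic medium, with compounds added as DMSO solutions at […]. Incubation at 37 °C. Inocula: M. kansasii 235/80 at dilution 10⁻⁴, clinical isolate 6509/96 at 10⁻⁵.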

Mycobacterium kansasii [6] = assay: Antimycobacterial activity against Mycobacterium kansasii 235/80 after 14 days; type: functional; settings: 235/80, 336 h; how it was run: as §2
Mycobacterium kansasii [7] = assay: Antimycobacterial activity against Mycobacterium kansasii 235/80 after 21 days; type: functional; settings: 235/80, 504 h; how it was run: as §2
Mycobacterium kansasii [8] = assay: Antimycobacterial activity against Mycobacterium kansasii 6509/96 after 7 days; type: functional; settings: 6509/96, 168 h; how it was run: as §2
Mycobacterium kansasii [9] = assay: Antimycobacterial activity against Mycobacterium kansasii 6509/96 after 14 days; type: functional; settings: 6509/96, 336 h; how it was run: as §2
Mycobacterium kansasii [10] = assay: Antimycobacterial activity against Mycobacterium kansasii 6509/96 after 21 days; type: functional; settings: 6509/96, 504 h; how it was run: as §2
Staphylococcus aureus [11] = assay: Antibacterial activity against Staphylococcus aureus CCM 4516/08 after 24 hrs by broth microdilution method; type: functional; settings: CCM 4516/08, 24 h
How it was run: (§3)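 Microdilution broth method modified from M07-A07, in Mueller-Hinton broth at pH 7.4 (±0.2). Compounds were dissolved in DMSO. Inoculum was made in sterile water to 0.5 McFarland (1.5 × 10⁸ CFU/mL). MIC was taken as IC₉₀, meaning ≥90% growth reduction versus the drug-free control. Growth was read visually and by absorbance at 540 nm.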

Staphylococcus aureus [12] = assay: Antibacterial activity against Staphylococcus aureus CCM 4516/08 after 48 hrs by broth microdilution method; type: functional; settings: CCM 4516/08, 48 h
How it was run: (§4)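 Broth microdilution modified from standard M07-A07 in Mueller-Hinton broth at pH 7.4 (±0.2). Compounds were dissolved in DMSO. Inoculum in sterile water was adjusted to 0.5 McFarland (1.5 × 10⁸ CFU/mL). MIC was taken as IC₉₀, i.e. ≥90% growth reduction versus control, read visually and spectrophotometrically at 540 nm.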

Staphylococcus aureus [13] = assay: Antibacterial activity against methicillin-resistant Staphylococcus aureus H 5996/08 after 24 hrs by broth microdilution method; type: functional; settings: H 5996/08, 24 h; how it was run: as §3
Staphylococcus aureus [14] = assay: Antibacterial activity against methicillin-resistant Staphylococcus aureus H 5996/08 after 48 hrs by broth microdilution method; type: functional; settings: H 5996/08, 48 h; how it was run: as §3
[15] = test system: Staphylococcus epidermidis; assay: Antibacterial activity against methicillin-resistant Staphylococcus epidermidis H 6966/08 after 24 hrs by broth microdilution method; type: functional; settings: H 6966/08, 24 h; how it was run: as §3
[16] = test system: Staphylococcus epidermidis; assay: Antibacterial activity against methicillin-resistant Staphylococcus epidermidis H 6966/08 after 48 hrs by broth microdilution method; type: functional; settings: H 6966/08, 48 h; how it was run: as §3
Trichosporon asahii = assay: Antifungal activity against Trichosporon asahii 1188 after 24 hrs by broth microdilution method; type: functional; settings: Trichosporon asahii, 1188, 24 h
How it was run: (§5)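 Microdilution broth per CLSI M27-A3 (yeasts) or M38-A2 (moulds) in RPMI 1640 with glutamine, buffered to pH 7.0 with 0.165 mol MOPS. Compounds were in DMSO. Final inoculum was 5 × 10³ ± 0.2 CFU/mL. Other conditions matched the antibacterial assay, with MIC as IC₉₀ read visually and at 540 nm. Determined twice, in duplicate.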

Aspergillus fumigatus = assay: Antifungal activity against Aspergillus fumigatus 231 after 24 hrs by broth microdilution method; type: functional; settings: Aspergillus fumigatus, 231, 24 h; how it was run: as §5
Lichtheimia corymbifera = assay: Antifungal activity against Absidia corymbifera 272 after 24 hrs by broth microdilution method; type: functional; settings: Lichtheimia corymbifera, 272, 24 h; how it was run: as §5
[17] = test system: Trichophyton mentagrophytes; assay: Antifungal activity against Trichophyton mentagrophytes 445 after 24 hrs by broth microdilution method; type: functional; settings: Trichophyton mentagrophytes, 445, 24 h
[18] = Selectivity ratio of IC50 for human HepG2 cell sto MIC100 for Mycobacterium kansasii 6509/96; type: functional
[19] = Selectivity ratio of IC50 for human HepG2 cell sto MIC90 for Staphylococcus aureus CCM 4516/08; type: functional
[20] = Selectivity ratio of IC50 for human HepG2 cell sto MIC100 for Mycobacterium kansasii 235/80; type: functional
HepG2 = assay: Cytotoxicity against human HepG2 cells after 24 hrs by MTS assay; type: cell-based; settings: HepG2, 24 h
How it was run: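 Hep G2 human liver cells (passage 3–4), 10 000 per well, in MEM with 1% glutamine, 10% fetal serum and 1% non-essential amino acids. Compounds were added from DMSO at eight increasing concentrations in quadruplicate. Exposure was 24 h at 37 °C in 5% CO₂, then MTS reagent for 1.5 h. Formazan was read at 490 nm and IC₅₀ derived as 50% of control viability.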

Escherichia coli = assay: Antibacterial activity against Escherichia coli CCM 4517 after 24 hrs by broth microdilution method; type: functional; settings: CCM 4517, 24 h; how it was run: as §4
Klebsiella pneumoniae [21] = assay: Antibacterial activity against Klebsiella pneumoniae D 11750/08 after 24 hrs by broth microdilution method; type: functional; settings: D 11750/08, 24 h; how it was run: as §4
Klebsiella pneumoniae [22] = assay: Antibacterial activity against ESBL-positive Klebsiella pneumoniae J 14368/08 after 24 hrs by broth microdilution method; type: functional; settings: J 14368/08, 24 h; how it was run: as §4
Pseudomonas aeruginosa = assay: Antibacterial activity against Pseudomonas aeruginosa CCM 1961 after 24 hrs by broth microdilution method; type: functional; settings: CCM 1961, 24 h; how it was run: as §4
Candida albicans = assay: Antifungal activity against Candida albicans ATCC 44857 after 24 hrs by broth microdilution method; type: functional; settings: ATCC 44857, 24 h; how it was run: as §5
Candida tropicalis = assay: Antifungal activity against Candida tropicalis 156 after 24 hrs by broth microdilution method; type: functional; settings: Candida tropicalis, 156, 24 h; how it was run: as §5
Nakaseomyces glabratus = assay: Antifungal activity against Candida glabrata 20/I after 24 hrs by broth microdilution method; type: functional; how it was run: as §5
Pichia kudriavzevii = assay: Antifungal activity against Candida krusei E58 after 24 hrs by broth microdilution method; type: functional; settings: E58, 24 h; how it was run: as §5

Row | SMILES | MIC [1] | MIC [2] | MIC (Mycobacterium avium [3]) | MIC (Mycobacterium avium [4]) | MIC (Mycobacterium kansasii [5]) | MIC (Mycobacterium kansasii [6]) | MIC (Mycobacterium kansasii [7]) | MIC (Mycobacterium kansasii [8]) | MIC (Mycobacterium kansasii [9]) | MIC (Mycobacterium kansasii [10]) | MIC (Staphylococcus aureus [11]) | MIC (Staphylococcus aureus [12]) | MIC (Staphylococcus aureus [13]) | MIC (Staphylococcus aureus [14]) | MIC [15] | MIC [16] | other results
1 | O=C(Nc1ccc(S(=O)(=O)Nc2ncccn2)cc1)c1cc(Cl)ccc1O | 125 µM (≈ 50.6 µg/mL) | 250 µM (≈ 101 µg/mL) | 62.5 µM (≈ 25.3 µg/mL) | 62.5 µM (≈ 25.3 µg/mL) | 4 µM (≈ 1.62 µg/mL) | 8 µM (≈ 3.24 µg/mL) | 16 µM (≈ 6.48 µg/mL) | 4 µM (≈ 1.62 µg/mL) | 8 µM (≈ 3.24 µg/mL) | 8 µM (≈ 3.24 µg/mL) | 125 µM (≈ 50.6 µg/mL) | 125 µM (≈ 50.6 µg/mL) | 31.2 µM (≈ 12.7 µg/mL) | 31.2 µM (≈ 12.7 µg/mL) | > 500 µM | > 500 µM | –
2 | Cc1cc(NS(=O)(=O)c2ccc(/N=C/c3cc(Cl)ccc3O)cc2)no1 | 125 µM (≈ 49 µg/mL) | 250 µM (≈ 98 µg/mL) | 62.5 µM (≈ 24.5 µg/mL) | 125 µM (≈ 49 µg/mL) | 4 µM (≈ 1.57 µg/mL) | 8 µM (≈ 3.13 µg/mL) | 16 µM (≈ 6.27 µg/mL) | 4 µM (≈ 1.57 µg/mL) | 4 µM (≈ 1.57 µg/mL) | 8 µM (≈ 3.13 µg/mL) | 31.2 µM (≈ 12.2 µg/mL) | 31.2 µM (≈ 12.2 µg/mL) | 15.6 µM (≈ 6.12 µg/mL) | 31.2 µM (≈ 12.2 µg/mL) | > 500 µM | > 500 µM | MIC (Trichosporon asahii): > 125 µM; MIC (Aspergillus fumigatus): > 125 µM; MIC (Lichtheimia corymbifera): > 125 µM; MIC [17]: > 125 µM; Ratio [18]: 12.1; Ratio [19]: 6.1; Ratio [20]: 12.1; IC50 (HepG2): 193 µM; MIC (Escherichia coli): 125 µM (≈ 49 µg/mL); MIC (Klebsiella pneumoniae [21]): 500 µM (≈ 196 µg/mL); MIC (Klebsiella pneumoniae [22]): 500 µM (≈ 196 µg/mL); MIC (Pseudomonas aeruginosa): ≥ 500 µM; MIC (Candida albicans): > 125 µM; MIC (Candida tropicalis): > 125 µM; MIC (Nakaseomyces glabratus): > 125 µM; MIC (Pichia kudriavzevii): > 125 µM
